# Measured values published in ChEMBL document CHEMBL3797027, “Potent anti-proliferative actions of a non-diuretic glucosamine derivative of ethacrynic acid” (Bioorg Med Chem Lett, 2016).
# The source made the active and inactive calls. The rule behind the calls is not given here.
# How the values were obtained:
# [1] = Potency index, ratio of IC50 for ethacrynic acid to IC50 for test compound for cytotoxic activity against human HT1080 cells assessed as inhibition of cell proliferation incubated for 72 hrs by MTT assay; assay type: functional, HT-1080
# Summary of the method: (§1)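 Index is the reference IC50 divided by the test IC50. Both IC50s were taken from MTT cell survival curves, each as mean ± SD of three independent experiments.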
# HCT-116 [2] = assay: Increase in PUMA protein expression in wild type p53 expressing human HCT116 cells at 10 to 40 uM by Western blot method; assay type: functional, cell-based
# Summary of the method: (§2)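 H1299 (p53-null), HCT116 (p53 wild type) and MDA-MB-231 (p53 mutant) cells were treated, then lysates were immunoblotted for p53, p21, PUMA and PARP. β-Actin served as loading control.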
# [3] = Potency index, ratio of IC50 for ethacrynic acid to IC50 for test compound for cytotoxic activity against human HCT116 cells assessed as inhibition of cell proliferation incubated for 72 hrs by MTT assay; assay type: functional, HCT-116; summary of the method: as §1
# MDA-MB-231 [4] = assay: Reduction in cellular total thiol levels in human MDA-MB-231 cells at 40 uM incubated for 3 hrs by Ellman's reagent based assay; assay type: functional
# Summary of the method: (§3)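 Cells exposed to 0–40 µM compound for 3 h, then trypsinized. Total thiols in cell extracts were quantified with Ellman's reagent.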
# HCT-116 [5] = assay: Induction of ROS generation in human HCT116 cells at 20 and 40 uM incubated for 3 hrs after pre-incubation with 3 mM NAC for 1 hr by DCFDA staining based fluorescence microscopy; assay type: functional, cell-based
# Summary of the method: (§4)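 After 3 h exposure at different concentrations, DCFH-DA fluorescence was imaged by fluorescence microscopy. H2O2 (25 µM) served as positive control. In some wells, cells were pretreated with 3 mM N-acetylcysteine before compound addition.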
# HCT-116 [6] = assay: Increase in cleaved PARP protein expression in wild type p53 expressing human HCT116 cells at 10 to 40 uM by Western blot method; assay type: functional, cell-based; summary of the method: as §2
# MDA-MB-231 [7] = assay: Increase in p21 (waf1/cip1) protein expression in p53 mutant expressing human MDA-MB-231 cells at 10 to 40 uM by Western blot method; assay type: functional, cell-based; summary of the method: as §2
# [8] = Cytotoxic activity against human GBM10 cells assessed as inhibition of cell proliferation incubated for 72 hrs by MTT assay; assay type: functional, cell-based; details: GBM10, 72 h
# Summary of the method: (§5)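 MTT cell survival assay. IC50 is the concentration that inhibits tumour cell proliferation by 50%, read from cell survival curves. Values are given as mean ± SD of three independent experiments.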
# HCT-116 [9] = assay: Induction of ROS generation in human HCT116 cells at 20 and 40 uM incubated for 3 hrs by DCFDA staining based fluorescence microscopy; assay type: functional, cell-based; summary of the method: as §4
# NCI-H1299 [10] = assay: Reduction in cellular total thiol levels in human H1299 cells incubated for 3 hrs by Ellman's reagent based assay; assay type: functional, cell-based; summary of the method: as §3
# MCF7 = assay: Cytotoxic activity against human MCF7 cells assessed as inhibition of cell proliferation incubated for 72 hrs by MTT assay; assay type: functional, cell-based; details: MCF7, 72 h; summary of the method: as §5
# [11] = Potency index, ratio of IC50 for ethacrynic acid to IC50 for test compound for cytotoxic activity against human SF188 cells assessed as inhibition of cell proliferation incubated for 72 hrs by MTT assay; assay type: functional, SF-188
# [12] = Potency index, ratio of IC50 for ethacrynic acid to IC50 for test compound for cytotoxic activity against human GBM10 cells assessed as inhibition of cell proliferation incubated for 72 hrs by MTT assay; assay type: functional; summary of the method: as §1
# HCT-116 [13] = assay: Induction of cell cycle arrest in wild type p53 expressing human HCT116 cells assessed as accumulation at G2/M phase incubated for 24 hrs by propidium iodide staining based flow cytometry; assay type: functional
# NCI-H1299 [14] = assay: Reduction in cellular total thiol levels in human H1299 cells at 40 uM incubated for 3 hrs by Ellman's reagent based assay; assay type: functional; summary of the method: as §3
# NCI-H1299 [15] = assay: Induction of ROS generation in human H1299 cells at 20 and 40 uM incubated for 3 hrs after pre-incubation with 3 mM NAC for 1 hr by DCFDA staining based fluorescence microscopy; assay type: functional, cell-based; summary of the method: as §4
# [16] = Cytotoxic activity against human SF188 cells assessed as inhibition of cell proliferation incubated for 72 hrs by MTT assay; assay type: functional, cell-based; details: SF-188, 72 h; summary of the method: as §5
# MDA-MB-231 [17] = assay: Induction of ROS generation in human MDA-MB-231 cells at 20 and 40 uM incubated for 3 hrs by DCFDA staining based flow cytometry; assay type: functional, cell-based
# Summary of the method: (§6)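 Cells were exposed for 3 h to compound, or to 25 µM H2O2 as positive control. Where indicated, 3 mM N-acetylcysteine was given 1 h before treatment. Pellets were stained with DCF-DA for 30 min, and intracellular ROS was read as fluorescence shift by flow cytometry against untreated controls.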
# HCT-116 [18] = assay: Reduction in cellular total thiol levels in human HCT116 cells incubated for 3 hrs by Ellman's reagent based assay; assay type: functional, cell-based; summary of the method: as §3
# HT-29 = assay: Cytotoxic activity against human HT-29 cells assessed as inhibition of cell proliferation incubated for 72 hrs by MTT assay; assay type: functional, cell-based; details: HT-29, 72 h; summary of the method: as §5
# [19] = molecular target: Glutathione S-transferase P (Homo sapiens) (UniProt P09211); assay: Inhibition of GSTP1 in human H1299 cells assessed as reduction in GST-pi activity pre-incubated for 3 hrs followed by chlorodinitrobenzene and reduced glutathione addition by photometric assay
# Mus musculus [20] = assay: Toxicity in mouse assessed as induction of diarrhea at 120 mg/kg/week for 2 weeks; assay type: organism-based; details: in vivo, 336 h
# HCT-116 [21] = assay: Increase in p53 protein expression in wild type p53 expressing human HCT116 cells at 10 to 40 uM by Western blot method; assay type: functional, cell-based; summary of the method: as §2
# HCT-116 [22] = assay: Induction of ROS generation in human HCT116 cells at 20 and 40 uM incubated for 3 hrs after pre-incubation with 3 mM NAC for 1 hr by DCFDA staining based flow cytometry; assay type: functional, cell-based; summary of the method: as §6
# NCI-H1299 [23] = assay: Induction of ROS generation in human H1299 cells at 20 and 40 uM incubated for 3 hrs by DCFDA staining based flow cytometry; assay type: functional, cell-based; summary of the method: as §6
# [24] = Cytotoxic activity against human HCT116 cells assessed as inhibition of cell proliferation incubated for 72 hrs by MTT assay; assay type: functional, cell-based; details: HCT-116, 72 h; summary of the method: as §5
# MDA-MB-231 [25] = assay: Potency index, ratio of IC50 for ethacrynic acid to IC50 for test compound for cytotoxic activity against human MDA-MB-231 cells assessed as inhibition of cell proliferation incubated for 72 hrs by MTT assay; assay type: functional
# Mus musculus [26] = assay: Toxicity in mouse assessed as induction of stress at 120 mg/kg/week for 2 weeks; assay type: organism-based; details: in vivo, 336 h
# Mus musculus [27] = assay: Toxicity in mouse assessed as induction of tremors at 120 mg/kg/week for 2 weeks; assay type: organism-based; details: in vivo, 336 h
# NCI-H1299 [28] = assay: Induction of cell cycle arrest in p53 deficient human H1299 cells assessed as accumulation at G2/M phase incubated for 24 hrs by propidium iodide staining based flow cytometry; assay type: functional
# [29] = Cytotoxic activity against human HT1080 cells assessed as inhibition of cell proliferation incubated for 72 hrs by MTT assay; assay type: functional, cell-based; details: HT-1080, 72 h; summary of the method: as §5
# NCI-H1299 [30] = assay: Induction of ROS generation in human H1299 cells at 20 and 40 uM incubated for 3 hrs after pre-incubation with 3 mM NAC for 1 hr by DCFDA staining based flow cytometry; assay type: functional, cell-based; summary of the method: as §6
# HCT-116 [31] = assay: Increase in p21 (waf1/cip1) protein expression in wild type p53 expressing human HCT116 cells at 10 to 40 uM by Western blot method; assay type: functional, cell-based; summary of the method: as §2
# Chain of Glutathione S-transferase P (Homo sapiens) (P09211 2-210 limits assumed): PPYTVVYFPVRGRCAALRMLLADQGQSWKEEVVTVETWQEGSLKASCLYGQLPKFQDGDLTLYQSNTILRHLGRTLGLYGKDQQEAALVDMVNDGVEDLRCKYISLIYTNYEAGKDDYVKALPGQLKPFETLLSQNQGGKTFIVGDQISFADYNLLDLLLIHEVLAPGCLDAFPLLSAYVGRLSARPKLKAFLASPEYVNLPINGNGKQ
smiles,measurement,setting,value
C=C(CC)C(=O)c1ccc(OCC(=O)N[C@@H]2[C@@H](O)[C@H](O)[C@@H](CO)O[C@H]2O)c(Cl)c1Cl,Ratio IC50,[1],3
same,Activity,HCT-116 [2],Active
same,Ratio IC50,[3],3
same,Imax,MDA-MB-231 [4],58%
same,Activity,HCT-116 [5],inactive
same,Activity,HCT-116 [6],Active
same,Activity,MDA-MB-231 [7],Active
same,IC50,[8],15.2 µM
same,Activity,HCT-116 [9],Active
same,Activity,NCI-H1299 [10],Dose-dependent effect
same,IC50,MCF7,10.1 µM
same,Ratio IC50,[11],3
same,Ratio IC50,[12],3
same,Activity,HCT-116 [13],Dose-dependent effect
same,Imax,NCI-H1299 [14],58%
same,Activity,NCI-H1299 [15],inactive
same,IC50,[16],12.3 µM
same,Activity,MDA-MB-231 [17],Active
same,Activity,HCT-116 [18],Dose-dependent effect
same,IC50,HT-29,21.7 µM
same,Activity,[19],Dose-dependent effect
same,Activity,Mus musculus [20],Non-toxic
same,Activity,HCT-116 [21],Active
same,Activity,HCT-116 [22],inactive
same,Activity,NCI-H1299 [23],Active
same,IC50,[24],10.3 µM
same,Ratio IC50,MDA-MB-231 [25],3
same,Activity,Mus musculus [26],Non-toxic
same,Activity,Mus musculus [27],Non-toxic
same,Activity,NCI-H1299 [28],Dose-dependent effect
same,IC50,[29],16.3 µM
same,Activity,NCI-H1299 [30],inactive
same,Activity,HCT-116 [31],Active
